Measurements: publication PMC3715850 (Nature Communications, 2013)
Where two headings read alike, the source gives them in different places.

Columns and labels:
Type in all cases: binding
[1] = biological target: T1, wt KF (Escherichia coli, UniProt P00582, C907S/D424A/K550C/L744C); details: for free energy of closed complex relative to partially closed state, ΔrG(IN/CN) / free energy of partially closed state relative to open binary complex, ΔrG(O/IN): template A; for free energy of partially closed state relative to open binary complex, ΔrG(O/IN): nucleotide concentrations in E. coli (dTTP 120 μM, dGTP 60 μM)
In short: (§1)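 Doubly labelled Klenow fragment (<100 pM) with DNA, titrated with nucleotide in 40 mM HEPES-NaOH pH 7.3, 10 mM MgCl2, 1 mM DTT, 100 μg ml−1 BSA, 5% glycerol, 1 mM mercaptoethylamine. Read by confocal alternating-laser excitation (532/638 nm) at ~22 °C. Stoichiometry-filtered E* histograms fitted as double Gaussians (σ≤0.07). Low-FRET peak shift and high-FRET fraction globally fitted for K0, K1, K2; Kd1=1/K1, Kd2=1/(K1K2).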

[2] = biological target: Y766F (Escherichia coli, UniProt P00582, C907S/D424A/K550C/L744C/Y766F); details: template A (DNA1); listed as A-dTTP
In short: as §1

[3] = biological target: T1, wt KF; assay: Single-molecule FRET nucleotide titration in the absence of DNA; details: no DNA
In short: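 Polymerase without DNA: doubly labelled protein (<100 pM) titrated with nucleotide in HEPES-NaOH pH 7.3 buffer with 10 mM MgCl2, at ~22 °C by confocal alternating-laser excitation smFRET. O and C denote unliganded-protein states. Double-Gaussian fits of stoichiometry-filtered E* histograms; low-FRET peak shift and high-FRET fraction fitted globally for K0, K1, K2, with Kd1=1/K1.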

[4] = biological target: T1, wt KF; assay: Interconversion rates of ternary complexes by PDA and FRET-width analysis; details: template A, listed as A-dGTP
[5] = biological target: E710A (Escherichia coli, UniProt P00582, C907S/D424A/E710A/K550C/L744C); details: for occupancy of the closed conformation: 1 mM dNTP
In short: as §1

[6] = biological target: Y766A (Escherichia coli, UniProt P00582, C907S/D424A/K550C/L744C/Y766A); details: template G (DNA2); listed as G-dCTP
In short: as §1

[7] = ternary complex, saturating nucleotide, PDA

Nc1nc2c(ncn2[C@@H]2O[C@H](COP(=O)(O)OP(=O)(O)OP(=O)(O)O)[C@@H](O)[C@H]2O)c(=O)[nH]1 [rGTP]
K2 (equilibrium IN to closed CN) ([1]; template A (DNA1), listed as A-rGTP): < 0.2

Cc1cn([C@H]2C[C@H](O)[C@@H](COP(=O)(O)OP(=O)(O)OP(=O)(O)O)O2)c(=O)[nH]c1=O [dTTP]
K2 (equilibrium IN to closed CN) [2]: 9.6 | free energy of closed complex relative to partially closed state, ΔrG(IN/CN) [1]: -0.96 kcal/mol | molecules in closed conformation (occupancy) ([1]; template A (DNA1), 1 mM nucleotide): ~ 85% | K2 (equilibrium IN to closed CN) ([1]; template A (DNA1), listed as A-dTTP): 6.1 | free energy of partially closed state relative to open binary complex, ΔrG(O/IN) [1]: -1.9 kcal/mol

Nc1nc2c(ncn2[C@H]2C[C@H](O)[C@@H](COP(=O)(O)OP(=O)(O)OP(=O)(O)O)O2)c(=O)[nH]1 [dGTP]
free energy of closed complex relative to partially closed state, ΔrG(IN/CN) [1]: +6 kJ mol^−1 | free energy of partially closed state relative to open binary complex, ΔrG(O/IN) [1]: -0.17 kcal/mol | K2 (equilibrium IN to closed CN) [3]: < 0.2 | rate of the O-to-IN transition ([4]; at 60 μM dGTP (E. coli concentration), K1·kIN→O·[N]): 390 s⁻¹ | kCN→IN (closed to partially closed) [4, 7]: 45 s⁻¹ | kIN→CN (partially closed to closed) [4, 7]: 3 s⁻¹

Nc1ncnc2c1ncn2[C@H]1C[C@H](O)[C@@H](COP(=O)(O)OP(=O)(O)OP(=O)(O)O)O1 [dATP]
occupancy of the closed conformation ([5]; template T (DNA3)): 58% | K2 (equilibrium IN to closed CN) ([5]; template T (DNA3), listed as T-dATP): ~ 2

Nc1ccn([C@H]2C[C@H](O)[C@@H](COP(=O)(O)OP(=O)(O)OP(=O)(O)O)O2)c(=O)n1 [dCTP]
K2 (equilibrium IN to closed CN) [6]: 8.9 | occupancy of the closed conformation ([5]; template G (DNA2)): 61% | K2 (equilibrium IN to closed CN) ([5]; template G (DNA2), listed as G-dCTP): ~ 2
